pIC50: −log10 of the molar value. Calls of active or inactive are those of the source. No cut-off for these calls is given here.
Assays:
[1] = biological target: T1, NAD-dependent protein deacetylase sirtuin-2 (Homo sapiens, UniProt Q8IXJ6); test: Inhibition of recombinant SIRT2 using ZMAL substrate after 4 hrs by homogeneous fluorescence assay
T1 sequence (Q8IXJ6 whole entry): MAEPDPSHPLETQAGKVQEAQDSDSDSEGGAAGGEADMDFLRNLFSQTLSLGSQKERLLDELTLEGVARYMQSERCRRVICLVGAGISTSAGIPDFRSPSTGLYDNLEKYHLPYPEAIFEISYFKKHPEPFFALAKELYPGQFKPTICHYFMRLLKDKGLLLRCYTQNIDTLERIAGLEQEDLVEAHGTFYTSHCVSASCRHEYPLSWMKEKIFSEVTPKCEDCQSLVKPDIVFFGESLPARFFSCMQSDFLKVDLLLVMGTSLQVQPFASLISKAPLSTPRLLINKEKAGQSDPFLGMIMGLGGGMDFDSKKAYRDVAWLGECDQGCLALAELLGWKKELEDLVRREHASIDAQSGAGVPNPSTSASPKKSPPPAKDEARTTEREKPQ

[2] = biological target: T2, NAD-dependent protein deacetylase sirtuin-3, mitochondrial (Homo sapiens, UniProt Q9NTG7); test: Inhibition of recombinant SIRT3 using ZMAL substrate after 4 hrs by homogeneous fluorescence assay
T2 sequence (Q9NTG7 whole entry): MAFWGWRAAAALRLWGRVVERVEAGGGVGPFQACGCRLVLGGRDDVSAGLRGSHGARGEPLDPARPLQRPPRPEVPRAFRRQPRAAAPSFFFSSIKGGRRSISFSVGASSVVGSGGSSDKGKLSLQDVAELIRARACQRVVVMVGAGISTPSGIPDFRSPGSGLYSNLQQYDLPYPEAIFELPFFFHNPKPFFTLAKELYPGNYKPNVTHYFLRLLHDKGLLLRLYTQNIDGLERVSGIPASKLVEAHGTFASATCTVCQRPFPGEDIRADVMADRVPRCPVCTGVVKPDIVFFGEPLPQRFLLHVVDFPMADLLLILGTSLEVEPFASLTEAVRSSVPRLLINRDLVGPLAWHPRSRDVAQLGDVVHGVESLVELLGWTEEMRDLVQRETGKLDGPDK

[3] = biological target: NAD-dependent protein deacylase sirtuin-5, mitochondrial (Homo sapiens, UniProt Q9NXA8); test: Inhibition of SIRT5 using ZK(suc)A substrate after 1 hr by homogeneous fluorescence assay; conditions: for pIC50: read-out: IC50
NAD-dependent protein deacylase sirtuin-5, mitochondrial, sequence (Q9NXA8 whole entry): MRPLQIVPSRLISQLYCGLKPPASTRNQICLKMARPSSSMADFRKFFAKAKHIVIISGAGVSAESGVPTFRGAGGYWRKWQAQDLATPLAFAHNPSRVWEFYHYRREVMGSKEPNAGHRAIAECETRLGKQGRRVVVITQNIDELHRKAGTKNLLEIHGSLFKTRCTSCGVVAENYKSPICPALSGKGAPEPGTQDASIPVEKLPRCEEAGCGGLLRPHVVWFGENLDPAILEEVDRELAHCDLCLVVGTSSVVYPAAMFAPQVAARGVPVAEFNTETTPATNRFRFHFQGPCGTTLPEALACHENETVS
Procedure, shortened: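 Recombinant Sirt5 reacted with 200 µM succinyl-lysine AMC substrate ZK(s)A and 500 µM NAD+ in pH 8.0 Tris buffer (130 mM NaCl, 3 mM KCl, 1 mM MgCl2, 0.1% PEG8000) with DMSO <2%. Ran 1 h at 37 °C, then trypsin for 2 min at 37 °C. Conversion without inhibitor set to 4–10%. Inhibition calculated against DMSO control, at least two independent runs; IC50 from curve fit.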

[4] = biological target: T3, NAD-dependent protein deacetylase sirtuin-1 (Homo sapiens, UniProt Q96EB6); test: Inhibition of recombinant SIRT1 using ZMAL substrate after 4 hrs by homogeneous fluorescence assay; conditions: for pIC50: read-out: IC50
T3 sequence (Q96EB6 whole entry): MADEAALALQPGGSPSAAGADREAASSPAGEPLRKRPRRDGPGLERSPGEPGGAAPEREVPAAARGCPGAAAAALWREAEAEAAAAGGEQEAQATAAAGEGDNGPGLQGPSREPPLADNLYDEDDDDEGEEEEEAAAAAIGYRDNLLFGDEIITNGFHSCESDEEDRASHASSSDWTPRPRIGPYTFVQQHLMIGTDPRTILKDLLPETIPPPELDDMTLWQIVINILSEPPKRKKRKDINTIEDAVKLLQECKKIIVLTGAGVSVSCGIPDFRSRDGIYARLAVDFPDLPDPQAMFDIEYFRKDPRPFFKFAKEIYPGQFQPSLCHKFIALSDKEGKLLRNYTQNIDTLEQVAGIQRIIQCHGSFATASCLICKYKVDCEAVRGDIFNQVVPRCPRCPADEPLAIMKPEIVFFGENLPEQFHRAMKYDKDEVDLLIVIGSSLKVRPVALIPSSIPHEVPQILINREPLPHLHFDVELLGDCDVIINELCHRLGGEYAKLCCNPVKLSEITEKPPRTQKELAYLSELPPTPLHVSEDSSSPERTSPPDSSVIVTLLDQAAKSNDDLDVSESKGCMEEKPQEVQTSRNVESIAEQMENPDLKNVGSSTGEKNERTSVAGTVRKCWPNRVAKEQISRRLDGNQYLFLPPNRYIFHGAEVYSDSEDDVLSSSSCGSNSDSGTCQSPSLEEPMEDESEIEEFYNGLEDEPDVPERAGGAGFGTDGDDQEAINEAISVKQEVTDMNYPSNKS

[5] = biological target: T4, NAD-dependent protein deacetylase sirtuin-3, mitochondrial (Homo sapiens) (UniProt Q9NTG7); test: Inhibition of recombinant SIRT3 using ZMAL substrate at 50 uM after 4 hrs by homogeneous fluorescence assay
T4 sequence (whole entry): T2 sequence (Q9NTG7 whole entry)
Procedure, shortened: (§1)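 Recombinant Sirt1, Sirt2 or Sirt3 incubated with 10.5 µM ZMAL and 500 µM NAD+ in pH 8.0 Tris buffer (137 mM NaCl, 2.7 mM KCl, 1 mM MgCl2) containing 5% DMSO. Ran 4 h at 37 °C, then trypsin developer with 8 mM nicotinamide for 20 min at 37 °C. Fluorescence at Ex 390/Em 460 nm. Conversion without inhibitor held at 10–30%. Inhibition calculated versus DMSO control, at least three independent runs; IC50 by curve fitting.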

[6] = biological target: T5, NAD-dependent protein deacetylase sirtuin-2 (Homo sapiens) (UniProt Q8IXJ6); test: Inhibition of recombinant SIRT2 using ZMAL substrate at 50 uM after 4 hrs by homogeneous fluorescence assay; procedure, shortened: as §1
T5 sequence (whole entry): T1 sequence (Q8IXJ6 whole entry)

SMILES	pIC50 [1]	pIC50 [3]	pIC50 [4]	inhibition [5]	further results
Cc1ccc(C(=O)Nc2ccc(S(=O)(=O)O)c3cc(S(=O)(=O)O)cc(S(=O)(=O)O)c23)cc1NC(=O)c1cccc(NC(=O)Nc2cccc(C(=O)Nc3cc(C(=O)Nc4ccc(S(=O)(=O)O)c5cc(S(=O)(=O)O)cc(S(=O)(=O)O)c45)ccc3C)c2)c1 [SURAMIN]	5.96				IC50 [2]: Not Active
O=c1[nH]c(=S)[nH]c(-c2ccccc2)c1Cc1c(O)ccc2ccccc12 [CAMBINOL]		4.37			
O=C1CC(c2ccccc2)c2c(ccc3cc(Br)ccc23)O1 (stereo not given)	6.00				IC50 [3]: Not Active; IC50 [4]: Not Active; IC50 [2]: Not Active
CCN1C(=O)/C(=C/c2ccc(OCc3ccccc3)cc2)C(=O)NC1=S	4.84	4.89	4.27	25%	
O=C1NC(=S)NC(=O)C1=Cc1ccc(-c2ccccc2)cc1		4.52	4.30		pIC50 ([2]; read-out: IC50): 4.39
O=C1NC(=S)NC(=O)C1=Cc1cn(Cc2ccccc2)c2ccccc12		4.78	4.55		inhibition [6]: 20%
O=C1NC(=S)NC(=O)C1=Cc1ccc(OCc2ccccc2)cc1	5.01	4.90	4.98		
O=C1NC(=S)NC(=O)C1=Cc1ccc(OCc2ccc(Br)cc2)cc1	5.47	5.21	5.00		
CCN1C(=O)/C(=C/c2c[nH]c3ccccc23)C(=O)NC1=S		4.25	4.05	inactive	inhibition [6]: 10%
COc1ccc2c(C=C3C(=O)NC(=S)NC3=O)cccc2c1	4.93	4.65	5.22		
C=CCN1C(=O)/C(=C/c2ccc(OCc3ccccc3)cc2)C(=O)NC1=S		4.17	4.43	13%	inhibition [6]: inactive
O=C1NC(=S)NC(=O)C1=Cc1c[nH]c2ccccc12	4.69	4.33	5.23	14%	
CN1C(=O)/C(=C/c2c[nH]c3ccccc23)C(=O)NC1=S		4.57	4.37	17%	inhibition [6]: 20%
CC(C)c1ccc(C=C2C(=O)NC(=S)NC2=O)cc1	4.83	4.40	4.91	13%	
COc1cc(C=C2C(=O)NC(=S)NC2=O)ccc1OCc1ccccc1Cl	5.12	4.91	5.17		
CS(=O)(=O)O.Cn1cc(C2=C(c3cn(CCCSC(=N)N)c4ccccc34)C(=O)NC2=O)c2ccccc21					IC50 [3]: Not Active
NC(=O)C1CCCc2c1[nH]c1ccc(Cl)cc21 (stereo not given)					IC50 [3]: Not Active
CC(NC(=O)c1ccccc1/N=C/c1c(O)ccc2ccccc12)c1ccccc1 (stereo not given) [SIRTINOL]		4.31		24%	
C=CCN1C(=O)/C(=C/c2ccc(-c3cccc(Cl)c3Cl)o2)C(=O)NC1=S	5.01	5.64	5.28	41%	
CN1C(=O)/C(=C/c2ccc(OCc3ccccc3)cc2)C(=O)NC1=S	5.00	4.75	4.25	22%	
O=C1NC(=S)NC(=O)C1=Cc1ccc(-c2cccc(Cl)c2Cl)o1	4.98	5.44	5.47	30%	

Reference: ChEMBL document CHEMBL2203031, “Inhibitors of the NAD(+)-Dependent Protein Desuccinylase and Demalonylase Sirt5” (ACS Med Chem Lett, 2012)
